Results reported in ChEMBL document CHEMBL1138080, “Design and synthesis of novel 2-amino-5-hydroxyindole derivatives that inhibit human 5-lipoxygenase” (J Med Chem, 2006).

Columns and labels:
[1] = molecular target: T1, Polyunsaturated fatty acid 5-lipoxygenase (Homo sapiens, UniProt P09917); assay: Inhibition of 5-LOX
T1 sequence (P09917 whole entry): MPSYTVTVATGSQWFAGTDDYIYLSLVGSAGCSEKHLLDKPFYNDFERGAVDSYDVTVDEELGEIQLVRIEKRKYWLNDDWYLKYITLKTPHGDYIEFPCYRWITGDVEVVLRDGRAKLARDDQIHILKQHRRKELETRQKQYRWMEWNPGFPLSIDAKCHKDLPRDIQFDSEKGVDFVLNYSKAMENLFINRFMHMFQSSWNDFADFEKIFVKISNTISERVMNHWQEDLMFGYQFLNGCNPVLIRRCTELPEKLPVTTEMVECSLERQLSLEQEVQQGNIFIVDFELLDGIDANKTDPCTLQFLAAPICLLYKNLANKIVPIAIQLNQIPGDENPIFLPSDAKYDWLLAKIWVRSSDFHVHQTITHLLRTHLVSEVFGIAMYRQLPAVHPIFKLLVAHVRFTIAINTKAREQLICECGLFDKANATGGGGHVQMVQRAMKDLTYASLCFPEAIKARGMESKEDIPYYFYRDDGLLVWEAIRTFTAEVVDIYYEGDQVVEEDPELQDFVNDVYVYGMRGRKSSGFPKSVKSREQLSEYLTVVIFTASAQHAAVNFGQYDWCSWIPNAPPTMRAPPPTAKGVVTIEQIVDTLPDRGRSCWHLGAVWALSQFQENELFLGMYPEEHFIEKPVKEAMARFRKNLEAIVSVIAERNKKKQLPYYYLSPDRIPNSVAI
How it was run: (§1)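 5-LO was human recombinant, expressed in E. coli JM 109 (pT3-5LO). Lysis, ammonium sulfate precipitation and a 100000g spin gave the S100 supernatant used as enzyme source. The assay contained 1 mM ATP and test compound or DMSO vehicle, and the enzyme was incubated with 20 µM arachidonic acid.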

[2] = molecular target: T1, Polyunsaturated fatty acid 5-lipoxygenase; assay: Inhibition of 5-LOX in A-23187-stimulated PNML
How it was run: (§2)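 Freshly isolated human PMNL (10^7 in 1 mL PBS with 1 mg/mL glucose and 1 mM CaCl2) were preincubated with compound at 37 °C. They were then stimulated with 2.5 µM ionophore A23187 for 10 min at 37 °C and stopped with methanol, with prostaglandin B1 added as standard.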

[3] = molecular target: T2, Polyunsaturated fatty acid 5-lipoxygenase (Homo sapiens) (UniProt P09917); assay: Inhibition of 5-LOX at 10 uM; how it was run: as §1
T2 sequence (whole entry): T1 sequence (P09917 whole entry)

[4] = molecular target: T2, Polyunsaturated fatty acid 5-lipoxygenase (Homo sapiens); assay: Inhibition of 5-LOX in A-23187-stimulated […] at 10 uM; how it was run: as §2
[5] = molecular target: T1, Polyunsaturated fatty acid 5-lipoxygenase; assay: Inhibition of 5-LOX in A23187 and arachidonic acid-stimulated […]
How it was run: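 Human PMNL (10^7/mL in PBS with glucose and 1 mM CaCl2) were preincubated with compound at 37 °C. They were then challenged with 2.5 µM A23187 plus 20 µM exogenous arachidonic acid for 10 min at 37 °C. The reaction was stopped with methanol and 5-LO products were quantified against a prostaglandin B1 standard.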

Row | Structure (SMILES) | IC50 [1] | IC50 [2] | inhibition [3] | inhibition [4] | IC50 [5]
1 | CCOC(=O)c1c(Nc2cccc(Cl)c2)[nH]c2ccc(O)cc12 | 0.3 µM | 2.4 µM | – | – | –
2 | CCOC(=O)c1c(Nc2ccc(C)cc2)[nH]c2ccc(O)cc12 | 5 µM | 5.2 µM | 77% | 76% | –
3 | CCOC(=O)c1c(N(C)C)[nH]c2ccc(O)cc12 | – | – | – | 0% | –
4 | CCOC(=O)c1c(NC(C)c2ccccc2)[nH]c2ccc(O)cc12 (stereo not given) | 3 µM | 1.2 µM | 72% | 94% | 4.6 µM
5 | COC(=O)c1c(NC(C)c2ccccc2)[nH]c2ccccc12 (stereo not given) | – | – | 42% | 48% | –
6 | C=CCN(CC=C)c1[nH]c2ccc(O)cc2c1C(=O)OCC | 7.1 µM | 7.2 µM | 65% | 71% | –
7 | CCOC(=O)c1c(N2CCN(c3ccc(Cl)cc3)CC2)[nH]c2ccc(O)cc12 | 2.3 µM | 5 µM | 69% | 84% | 5.8 µM
8 | CCOC(=O)c1c(N2CCN(c3ccccc3)CC2)n(C)c2ccc(OC)cc12 | – | – | 36% | 14% | –
9 | CC(=O)c1c(N)[nH]c2ccc(O)cc12 | – | – | – | 0% | –
10 | COC(=O)c1c(NC(C)c2ccccc2)[nH]c2ccc(O)cc12 (racemic) | – | – | 94% | 77% | –
11 | Nc1[nH]c2ccc(O)cc2c1C(=O)c1ccccc1 | – | – | – | 0% | –
12 | CC(Nc1[nH]c2ccc(O)cc2c1C#N)c1ccccc1 (stereo not given) | 10 µM | 2.8 µM | 62% | 85% | 4.1 µM
13 | CCOC(=O)c1c(N2CCCCC2)[nH]c2ccc(O)cc12 | – | – | – | 0% | –
14 | CC(=O)N(O)C/C=C/c1cccc(Oc2ccccc2)c1 | – | – | 86% | 93% | –
15 | CCOC(=O)c1c(N2CCN(c3ccc(F)cc3)CC2)[nH]c2ccc(O)cc12 | – | – | 81% | 22% | –
16 | CCOC(=O)c1c(Nc2ccccc2)[nH]c2ccc(O)cc12 | 2.3 µM | 7.3 µM | 80% | 65% | –
17 | CCOC(=O)c1c(N2CCN(C)CC2)[nH]c2ccc(O)cc12 | – | – | – | 0% | –
18 | N#Cc1c(N)[nH]c2ccc(O)cc12 | – | – | – | 0% | –
19 | CCOC(=O)c1c(Nc2cccnc2)[nH]c2ccc(O)cc12 | – | – | 24% | 19% | –
20 | CCOC(=O)c1c(N2CCCC2)[nH]c2ccc(O)cc12 | – | – | – | 0% | –
21 | CCOC(=O)c1c(NC(C)c2ccccc2)[nH]c2ccccc12 (stereo not given) | 9.8 µM | 9.7 µM | 51% | 53% | 5.9 µM
22 | CCOC(=O)c1c(N2CCN(c3ccccc3)CC2)[nH]c2ccc(O)cc12 | 3.1 µM | > 20 µM | 79% | 22% | –
23 | CCOC(=O)c1c(N2CCN(Cc3ccccc3)CC2)[nH]c2ccc(O)cc12 | – | – | 61% | 15% | –
24 | CCOC(=O)c1c(N2CCOCC2)[nH]c2ccc(O)cc12 | – | – | – | 0% | –
